According to PubChem BioAssay:
Activity calls are given as the source filed them.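 How the source made its calls, unless noted: active means fluorescence slope higher than the sample average by over 3 SD (cut at about -0.22 in these data, passing the limit was not always enough); inactive means the rest.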

Legend:
[1] = inhibitors of TNFa-induced NFkB p65 translocation, primary screen, imaging, HUVEC, MLSMR starter and 10KST1 sets (AID 438;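 active means inhibition above 20% together with a positive visual image hit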;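 further: compound added about 3h40 before a 20 min TNFalpha stimulation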;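 on inhibition: signal is the nuclear over cytoplasmic p65 intensity ratio per well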); details: HUVEC TNFa-induced p65 nuclear translocation; cell count: measured here: nuclei count (cytotoxicity indicator), at 2.08 µM; inhibition: at 2 µM, stronger effect = higher value, 0% TNFa-plus-vehicle, 100% no-TNFa wells
[2] = endothelial E-selectin expression blockers – imaging, HUVEC, immunofluorescence, MLSMR starter and 10KST1 sets, primary screen (AID 487;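 active means visually confirmed hit in the image check and inhibition above 20%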;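 on inhibition: signal is fraction of cell area covered by stained E-selectin grains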;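 on nuclei count: 100% = median nuclei count of all wells on the same plate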); details: HUVEC TNFalpha-induced E-selectin immunofluorescence imaging, at 2 µM; inhibition: stronger effect = higher value; nuclei count: measured here: cell number, toxicity
[3] = Primary imaging screen for DUSP6 inhibitors that restore phospho-Erk in transfected HeLa cells, chemical complementation (AID 609;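 active means compounds giving at least 50% inhibition in the cell-based MKP-3 phosphatase rescue imaging test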;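 on inhibition: phospho-Erk level distribution per well compared with pooled transfected vehicle control wells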); details: HeLa MKP-3 transfected, phospho-Erk imaging KS statistic, at 10 µM, cells stimulated with TPA for 15 min
[4] = target: Dual specificity protein phosphatase 6 (Homo sapiens) (UniProt Q16828); test: as above; details: HeLa MKP-3 transfected, phospho-Erk imaging KS statistic; at 10 µM; stronger effect = higher value; cells stimulated with TPA for 15 min
Sequence of Dual specificity protein phosphatase 6 (Homo sapiens) (Q16828 whole entry, looked up): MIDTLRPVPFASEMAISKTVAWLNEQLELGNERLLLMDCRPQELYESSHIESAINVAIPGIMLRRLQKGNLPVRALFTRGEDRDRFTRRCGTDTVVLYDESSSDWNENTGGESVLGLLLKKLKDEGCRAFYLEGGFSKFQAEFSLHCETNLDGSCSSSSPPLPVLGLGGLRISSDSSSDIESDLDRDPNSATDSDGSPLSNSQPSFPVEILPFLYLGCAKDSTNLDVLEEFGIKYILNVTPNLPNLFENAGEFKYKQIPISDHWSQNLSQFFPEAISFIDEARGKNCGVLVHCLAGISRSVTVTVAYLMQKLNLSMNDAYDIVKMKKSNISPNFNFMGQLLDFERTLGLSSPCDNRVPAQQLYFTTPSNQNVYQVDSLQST

[5] = target: Voltage-gated potassium channel subunit beta-2 (Rattus norvegicus) (UniProt P62483); test: inhibitors of rat Kvbeta2 reductase activity – biochemical, NADPH fluorescence, primary screen (AID 622); details: recombinant KvBeta, 4-cyanobenzaldehyde reduction, at 10 µM, stronger effect = higher value;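 further: slope of raw intensity against log time taken from 70 to 1610 s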
Sequence of Voltage-gated potassium channel subunit beta-2 (Rattus norvegicus) (P62483 whole entry, looked up): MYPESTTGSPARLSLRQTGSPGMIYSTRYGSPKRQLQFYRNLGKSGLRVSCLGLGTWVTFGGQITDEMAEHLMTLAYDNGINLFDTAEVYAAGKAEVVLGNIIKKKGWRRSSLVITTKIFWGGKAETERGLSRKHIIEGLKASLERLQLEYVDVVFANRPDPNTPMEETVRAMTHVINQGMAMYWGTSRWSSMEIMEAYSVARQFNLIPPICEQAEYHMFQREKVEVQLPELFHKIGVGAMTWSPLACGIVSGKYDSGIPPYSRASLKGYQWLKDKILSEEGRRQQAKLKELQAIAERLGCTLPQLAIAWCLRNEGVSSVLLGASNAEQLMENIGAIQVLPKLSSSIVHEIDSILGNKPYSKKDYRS

[6] = target: Voltage-gated potassium channel subunit beta-2 (Rattus norvegicus) (UniProt P62483); test: enhancers of rat Kvbeta2 NADPH turnover – biochemical, NADPH fluorescence, primary screen (AID 623;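 active means NADPH fluorescence slope more negative than the mean of all samples by about 3 SD, 99.7% confidence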;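 further: fluorescence intensity change per second fitted from 20 to 320 s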); details: Recombinant KvBeta, NADPH fluorescence decrease slope, 10 min; at 10 µM; stronger effect = lower value
[7] = target: Alpha-2C adrenergic receptor (Homo sapiens) (UniProt P18825); test: compounds altering alpha2C-coupled GIRK flux – cell-based, HEK293 alpha2C/GIRK1/2, thallium flux, primary screen (AID 624;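 active means fluorescence slope after compound addition differing from the mean of all screened samples at 99.7% confidence, in either direction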;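 further: slope of fluorescence ratio to pre-addition baseline per second over 15 to 24 s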); details: thallium flux BTC fluorescence, at 10 µM, actives lie on both sides
Sequence of Alpha-2C adrenergic receptor (Homo sapiens) (P18825 whole entry, looked up): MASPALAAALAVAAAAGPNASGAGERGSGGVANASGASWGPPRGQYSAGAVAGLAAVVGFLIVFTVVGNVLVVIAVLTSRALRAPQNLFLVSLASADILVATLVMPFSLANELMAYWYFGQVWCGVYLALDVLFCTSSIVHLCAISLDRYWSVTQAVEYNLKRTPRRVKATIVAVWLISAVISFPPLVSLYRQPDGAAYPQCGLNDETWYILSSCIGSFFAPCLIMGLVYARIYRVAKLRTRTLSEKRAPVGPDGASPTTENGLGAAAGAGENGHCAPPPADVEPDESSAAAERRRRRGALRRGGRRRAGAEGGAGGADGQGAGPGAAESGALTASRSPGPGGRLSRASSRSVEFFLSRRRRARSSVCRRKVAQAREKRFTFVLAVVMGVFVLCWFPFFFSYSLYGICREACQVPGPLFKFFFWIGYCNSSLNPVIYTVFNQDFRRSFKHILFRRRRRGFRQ

[8] = inhibitors of larval lipid processing in zebrafish, primary screen, whole organism, PED6 fluorescence, gall bladder and intestine (AID 686;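 active means a full or partial loss of lipid-probe fluorescence in the fish gall bladder, intestine or both, judged by eye; inactive means no fluorescence loss, or compound toxic to the fish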;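 further: larvae 5 to 7 days old with five fish per well; signal comes from phospholipase A2 cleavage of quenched PED6 carried via bile; overnight exposure to compound and PED6 before scoring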); details: Zebrafish larvae PED6 lipid processing, fluorescence scoring; screened at 20 µM (by protocol)
Method in brief: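 Also added: quenched phospholipase substrate PED6, 100 nM final, ingested by larvae; System: zebrafish larvae, 5-7 d; Quantity: 5 larvae per well; Compound: 20 µM single dose; Schedule: overnight compound and PED6 incubation; Read-out: visual per-well fluorescence inhibition score; Measured by: By-eye fluorescence microscopy; Medium: E3.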

[9] = loss of swimming-algae plug formation – whole organism, Chlamydomonas reinhardtii, WT vs cilia-less mutant, absorbance, 96-well, primary screen (AID 463189;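 active means inhibition at or above 50% relative to wild type and mutant plate controls; inactive means inhibition below 50%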;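 further: 0% = wild type cc124 cells in DMSO and 100% = ciliumless bld1 mutant cells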); details: Chlamydomonas reinhardtii gravitaxis, OD600 absorbance, 2 days; at 10 µM; stronger effect = higher value
[10] = measured here: cell density z-score
[11] = measured here: nuclear c-Myc green intensity z-score
[12] = measured here: nuclear pErk red intensity z-score, stronger effect = higher value

Row | SMILES | cell count [1] | inhibition [1] | inhibition [2] | nuclei count [2] | z-score [3, 10] | z-score [3, 11] | z-score [3, 12] | inhibition [4] | fluorescence slope [5] | NADPH fluorescence slope [6] | slope [7] | outcome [8] | inhibition [9]
1 | CCCOc1ccc(/C(O)=C2/C(=O)C(=O)N(CCCN3CCOCC3)C2c2ccncc2)cc1 (stereo unspecified) | 398 | -0.5% (inactive) | -151% (inactive) | 145% | 0.781 | 0.803 | -0.95 | -8.27% (inactive) | -0.341 (inactive) | -1.2e-05 (inactive) | 0.0051 (inactive) | inactive | 0.312% (inactive)
2 | COc1ccccc1N(O)C1CC(=O)N(c2ccc(Br)cc2)C1=O (stereo unspecified) | 351 | 4% (inactive) | 46% (inactive) | 74.7% | -0.0216 | 1.1 | 0.319 | -2.59% (inactive) | -0.415 (inactive) | -4.4e-05 (inactive) | 0.00547 (inactive) | inactive | 37.8% (inactive)
3 | CC(C)OC(=O)c1sc2nc3c(cc2c1N)C(=O)CCC3 | 334 | -8% (inactive) | -109% (inactive) | 159% | 1.59 | -1.25 | -0.674 | 9.42% (inactive) | -0.403 (inactive) | -9.2e-05 (inactive) | 0.0073 (inactive) | inactive | -4.23% (inactive)
4 | C=CCOn1c(=O)c(-c2cc3ccccc3o2)[n+]([O-])c2ccccc21 | 536 | -1.4% (inactive) | -41.6% (inactive) | 144% | -0.342 | 0.414 | -0.0488 | -8.76% (inactive) | -0.123 (inactive) | 1.7e-05 (inactive) | 0.00548 (inactive) | inactive | 18.3% (inactive)
5 | CC1(C(=O)O)CCC(C(=O)NC2CCCCCC2)C1(C)C (stereo unspecified) | 542 | -9.8% (inactive) | -131% (inactive) | 196% | 1.72 | -0.55 | -1.37 | 28.6% (inactive) | -0.513 (inactive) | -0.000107 (inactive) | 0.00621 (inactive) | inactive | 28.8% (inactive)
6 | c1coc(-c2nnc3sc(Cc4cccs4)nn23)c1 | 593 | -3.5% (inactive) | 60.4% (inactive) | 98.5% | 0.488 | -1.26 | -0.189 | -13.3% (inactive) | -0.5 (inactive) | -4.8e-06 (inactive) | 0.00451 (inactive) | inactive | 5.83% (inactive)
7 | COc1ccc(NC(=O)Nc2cccc(C(=O)N3CCOCC3)c2)cc1OC | 543 | 0% (inactive) | -176% (inactive) | 131% | 0.702 | -0.546 | -0.00586 | 12.3% (inactive) | -0.527 (inactive) | -7.4e-05 (inactive) | 0.00529 (inactive) | inactive | 12.3% (inactive)
8 | Oc1ccc(Br)cc1CNn1cnnc1 | 501 | -5.8% (inactive) | -3.9% (inactive) | 122% | -0.232 | 1.89 | 1.27 | -1.75% (inactive) | -0.454 (inactive) | -2.5e-06 (inactive) | 0.0058 (inactive) | inactive | 16.1% (inactive)
9 | Cc1ccccc1OCc1nc2ccccc2c(=O)n1NC(=O)c1ccco1 | 346 | -13.7% (inactive) | -57% (inactive) | 104% | 0.846 | 0.49 | -1.53 | 19.3% (inactive) | -0.498 (inactive) | -1.5e-05 (inactive) | 0.00616 (inactive) | inactive | 24.1% (inactive)
10 | COc1ccc(-c2nnc3sc(-c4ccccc4OC)nn23)cc1 | 615 | -8.4% (inactive) | -30.4% (inactive) | 153% | 0.537 | -0.23 | -1.1 | -11.5% (inactive) | -0.413 (inactive) | -4.4e-05 (inactive) | 0.00877 (inactive) | inactive | 12.7% (inactive)
11 | Nc1nonc1OCCc1ccccc1 | 540 | -5.8% (inactive) | -31.5% (inactive) | 160% | 0.698 | 1.41 | 0.0192 | -6.06% (inactive) | -0.439 (inactive) | -4.6e-05 (inactive) | 0.00604 (inactive) | inactive | -3.19% (inactive)
12 | CC(=O)N[C@H]1C[C@@H]1c1ccccc1 | 404 | -8.9% (inactive) | 0.6% (inactive) | 103% | 0.812 | -0.111 | -1.93 | 6.04% (inactive) | -0.4 (inactive) | 3.1e-05 (inactive) | 0.00883 (inactive) | inactive | -14.5% (inactive)
13 | CCOc1ccc(/C(O)=C2/C(=O)C(=O)N(CCN(CC)CC)C2c2ccco2)cc1 (stereo unspecified) | 494 | -10.3% (inactive) | -38.9% (inactive) | 136% | 0.106 | 0.969 | -0.475 | -15% (inactive) | -0.521 (inactive) | -4.6e-05 (inactive) | 0.00598 (inactive) | inactive | -2.21% (inactive)
14 | CCOC(=O)c1sc(-n2[nH]c(C)cc2=O)nc1C | 452 | -2.2% (inactive) | -23% (inactive) | 170% | 1.1 | -0.753 | 0.507 | -10.1% (inactive) | -0.398 (inactive) | -7e-05 (inactive) | 0.00502 (inactive) | inactive | -4.12% (inactive)
15 | C=CCc1c(C)c(C#N)c2nc3ccccc3n2c1N1CCN(C)CC1 | 528 | -23% (inactive) | -93.7% (inactive) | 150% | -0.94 | -0.784 | -1.36 | -15% (inactive) | -0.476 (inactive) | -2e-05 (inactive) | 0.00524 (inactive) | inactive | 7.97% (inactive)
16 | CC1(C)CC(=O)C(C=NCC(O)c2ccccc2)=C(O)C1 (stereo unspecified) | 461 | -12.7% (inactive) | -181% (inactive) | 204% | -1.15 | 1.23 | 0.572 | 4.37% (inactive) | -0.354 (inactive) | -1.9e-05 (inactive) | 0.00522 (inactive) | inactive | 14.3% (inactive)
17 | CCOc1ccc(C2C(C(=O)c3ccc(C)o3)=C(O)C(=O)N2CCCN(CC)CC)cc1 (stereo unspecified) | 518 | -20.5% (inactive) | -72.6% (inactive) | 151% | 1.15 | -0.0565 | 0.452 | -2.47% (inactive) | -0.509 (inactive) | -3.9e-05 (inactive) | 0.00538 (inactive) | inactive | 0.749% (inactive)
18 | Cc1nc2sc3c(c2c(=O)o1)CC(C)(C)OC3 | 555 | -9.6% (inactive) | 23.7% (inactive) | 115% | 0.476 | 1.45 | -1.12 | 7.7% (inactive) | -0.461 (inactive) | -1.1e-05 (inactive) | 0.0057 (inactive) | inactive | -15.1% (inactive)
19 | Cc1nnc(SCCC#N)n(CCC#N)c1=O | 585 | -13.5% (inactive) | 24.6% (inactive) | 164% | -0.25 | 0.45 | 2.53 | 1.12% (inactive) | -0.396 (inactive) | -3e-05 (inactive) | 0.00584 (inactive) | inactive | 7.85% (inactive)
20 | Cc1cc2c(c(=O)n1CC1CCCO1)C(c1ccc3c(c1)OCO3)C(C#N)=C(N)O2 (stereo unspecified) | 430 | -3.9% (inactive) | -118% (inactive) | 138% | -0.219 | 0.61 | 1.43 | -2.91% (inactive) | -0.369 (inactive) | -4.9e-05 (inactive) | 0.00655 (inactive) | inactive | -9.27% (inactive)
21 | COc1cccc(-c2nnc3sc(-c4ccccc4)nn23)c1 | 659 | 1.9% (inactive) | -40.1% (inactive) | 160% | -2.38 | 2.05 | 2 | -15% (inactive) | -0.424 (inactive) | -0.000144 (inactive) | 0.00489 (inactive) | inactive | -5.58% (inactive)
22 | CC(C)C1Cc2c(sc3c2c(=O)n(-c2ccccc2)c2nncn32)CO1 (stereo unspecified) | 603 | -21.3% (inactive) | -90.9% (inactive) | 179% | -0.575 | -0.884 | 1.06 | 3.56% (inactive) | -0.379 (inactive) | -5.4e-05 (inactive) | 0.00589 (inactive) | inactive | -0.205% (inactive)
23 | CCOP(=O)(c1ccccc1)c1nc(-c2ccccc2C)oc1N1CCCCC1 (stereo unspecified) | 603 | -2.4% (inactive) | -34% (inactive) | 167% | -0.907 | 0.675 | 1.07 | 13.2% (inactive) | -0.49 (inactive) | -0.000125 (inactive) | 0.00422 (inactive) | inactive | 56.6% (active)
24 | Cn1c2ccccc2c2nn(-c3ccccc3)c(=O)cc21 | 304 | -5% (inactive) | -28.5% (inactive) | 94.5% | -1.04 | 0.853 | -0.375 | -8.59% (inactive) | -0.441 (inactive) | -0.000115 (inactive) | 0.00467 (inactive) | inactive | -13.4% (inactive)
25 | CCOC(=O)c1oc2cc(O)cc(C)c2c(=O)c1-c1cscn1 | 583 | -5.6% (inactive) | -117% (inactive) | 133% | 0.544 | -0.073 | -1.73 | 19.8% (inactive) | -0.569 (inactive) | -4.5e-05 (inactive) | 0.0036 (inactive) | inactive | -5.6% (inactive)
26 | Cn1nccc1C(=O)Nc1ccccc1C(=O)O | 640 | -1.2% (inactive) | 16% (inactive) | 170% | 1.93 | -0.909 | -0.448 | 11.4% (inactive) | -0.449 (inactive) | -0.000369 (inactive) | 0.00518 (inactive) | inactive | 15.5% (inactive)
27 | N#CC(C(=O)NC1CC1)c1nc2ccccc2nc1N1CCN(C/C=C/c2ccccc2)CC1 (stereo unspecified) | 507 | -4.6% (inactive) | -99.8% (inactive) | 164% | -0.376 | 0.378 | 1.69 | 2.46% (inactive) | -0.304 (inactive) | -1.2e-05 (inactive) | -0.000245 (inactive) | inactive | 26.9% (inactive)
